Experimental data taken from ChEMBL document CHEMBL2062460, “Disubstituted thiourea derivatives and their activity on CNS: synthesis and biological evaluation” (Eur J Med Chem, 2012).
Converted amounts (≈) assume the structure as drawn. The source made the active and inactive calls. No cut-off for these calls is given here.

How the values were obtained:
[1] = system: Staphylococcus aureus; test: Antibacterial activity against methicillin-resistant Staphylococcus aureus clinical isolate 306/08 after 18 hrs by twofold serial agar dilution technique; type: functional; conditions: clinical isolate 306/08, 18 h
Procedure, shortened: (§1)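 Clinical isolates came from patients in Warsaw Medical University Hospitals and were classed as methicillin-susceptible or -resistant. MIC was determined by twofold serial agar dilution on Mueller–Hinton II agar (CLSI), 3.125–400 µg/mL in agar, with compounds in methanol or DMSO. Inoculum was 10^4 CFU/mL and plates were read after 18 h at 35 °C.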

[2] = system: Staphylococcus aureus; test: Antibacterial activity against methicillin-resistant Staphylococcus aureus clinical isolate 357/09 after 18 hrs by twofold serial agar dilution technique; type: functional; conditions: clinical isolate 357/09, 18 h; procedure, shortened: as §1
[3] = system: Staphylococcus aureus; test: Antibacterial activity against Staphylococcus aureus ATCC 25923 at 400 ug/disc after 18 hrs by disc diffusion method; type: functional; conditions: for zone of inhibition at 400 µg/disc: ATCC 25923, 18 h, read-out: DIZ
Procedure, shortened: (§2)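 Disc diffusion per CLSI on Mueller–Hinton II agar; 9 mm paper discs loaded from methanol or DMSO solutions to 400 µg per disc, dried; growth inhibition zone diameter read after 18 h at 35 °C.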

[4] = system: Candida parapsilosis; test: Antifungal activity against Candida parapsilosis ATCC 22019 at 400 ug/disc after 18 hrs by disc diffusion method; type: functional, organism-based
Procedure, shortened: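 Yeasts tested by disc diffusion (CLSI) on RPMI agar with 2% glucose; 9 mm paper discs bearing 400 µg compound from methanol or DMSO solution; inhibition zone diameter read after 18 h at 35 °C.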

[5] = system: Pseudomonas aeruginosa; test: Antibacterial activity against Pseudomonas aeruginosa ATCC 27853 at 400 ug/disc after 18 hrs by disc diffusion method; type: functional, organism-based; procedure, shortened: as §2
[6] = system: Staphylococcus aureus; test: Antibacterial activity against methicillin-resistant Staphylococcus aureus clinical isolate 325/09 after 18 hrs by twofold serial agar dilution technique; type: functional; conditions: clinical isolate 325/09, 18 h; procedure, shortened: as §1
[7] = system: Staphylococcus aureus; test: Antibacterial activity against Staphylococcus aureus ATCC 6538 after 18 hrs by twofold serial agar dilution technique; type: functional; conditions: ATCC 6538, 18 h
Procedure, shortened: (§3)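 Twofold serial agar dilution on Mueller–Hinton II agar, following CLSI guidelines. Compounds were dissolved in methanol or DMSO and tested at final agar concentrations of 3.125–400 µg/mL. Final inoculum was 10^4 CFU/mL.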

[8] = system: Staphylococcus aureus; test: Antibacterial activity against methicillin-resistant Staphylococcus aureus clinical isolate 356/09 after 18 hrs by twofold serial agar dilution technique; type: functional; conditions: clinical isolate 356/09, 18 h; procedure, shortened: as §1
[9] = system: Staphylococcus aureus; test: Antibacterial activity against Staphylococcus aureus NCTC 4163 after 18 hrs by twofold serial agar dilution technique; type: functional; conditions: NCTC 4163, 18 h; procedure, shortened: as §3
[10] = system: Staphylococcus epidermidis; test: Antibacterial activity against Staphylococcus epidermidis ATCC 12228 after 18 hrs by twofold serial agar dilution technique; type: functional; conditions: ATCC 12228, 18 h; procedure, shortened: as §3
[11] = system: Staphylococcus aureus; test: Antibacterial activity against methicillin-resistant Staphylococcus aureus clinical isolate 329/08 after 18 hrs by twofold serial agar dilution technique; type: functional; conditions: clinical isolate 329/08, 18 h; procedure, shortened: as §1
[12] = system: Staphylococcus aureus; test: Antibacterial activity against methicillin-susceptible Staphylococcus aureus clinical isolate 338/08 after 18 hrs by twofold serial agar dilution technique; type: functional; conditions: clinical isolate 338/08, 18 h; procedure, shortened: as §1
[13] = system: Micrococcus luteus; test: Antibacterial activity against Micrococcus luteus ATCC 9341 at 400 ug/disc after 18 hrs by disc diffusion method; type: functional; conditions: ATCC 9341, 18 h, read-out: DIZ; procedure, shortened: as §2
[14] = system: Staphylococcus aureus; test: Antibacterial activity against methicillin-susceptible Staphylococcus aureus clinical isolate 372/09 after 18 hrs by twofold serial agar dilution technique; type: functional; conditions: clinical isolate 372/09, 18 h; procedure, shortened: as §1
[15] = system: Escherichia coli; test: Antibacterial activity against Escherichia coli ATCC 25922 at 400 ug/disc after 18 hrs by disc diffusion method; type: functional, organism-based; procedure, shortened: as §2
[16] = system: Staphylococcus aureus; test: Antibacterial activity against Staphylococcus aureus ATCC 29213 after 18 hrs by twofold serial agar dilution technique; type: functional; conditions: ATCC 29213, 18 h; procedure, shortened: as §3
[17] = system: Escherichia coli; test: Antibacterial activity against Escherichia coli ATCC 10538 at 400 ug/disc after 18 hrs by disc diffusion method; type: functional, organism-based; procedure, shortened: as §2
[18] = system: Staphylococcus epidermidis; test: Antibacterial activity against methicillin-resistant Staphylococcus epidermidis clinical isolate 318/08 after 18 hrs by twofold serial agar dilution technique; type: functional; conditions: clinical isolate 318/08, 18 h; procedure, shortened: as §1
[19] = system: Micrococcus luteus; test: Antibacterial activity against Micrococcus luteus ATCC 10240 at 400 ug/disc after 18 hrs by disc diffusion method; type: functional; conditions: ATCC 10240, 18 h, read-out: DIZ; procedure, shortened: as §2
[20] = system: Staphylococcus epidermidis; test: Antibacterial activity against methicillin-resistant Staphylococcus epidermidis clinical isolate 341/09 after 18 hrs by twofold serial agar dilution technique; type: functional; conditions: clinical isolate 341/09, 18 h; procedure, shortened: as §1
[21] = system: Bacillus cereus; test: Antibacterial activity against Bacillus cereus ATCC 11778 at 400 ug/disc after 18 hrs by disc diffusion method; type: functional; conditions: ATCC 11778, 18 h, read-out: DIZ; procedure, shortened: as §2
[22] = system: Staphylococcus aureus; test: Antibacterial activity against methicillin-susceptible Staphylococcus aureus clinical isolate 339/09 after 18 hrs by twofold serial agar dilution technique; type: functional; conditions: clinical isolate 339/09, 18 h; procedure, shortened: as §1
[23] = system: Staphylococcus aureus; test: Antibacterial activity against methicillin-susceptible Staphylococcus aureus clinical isolate 256/08 after 18 hrs by twofold serial agar dilution technique; type: functional; conditions: clinical isolate 256/08, 18 h; procedure, shortened: as §1
[24] = Cytotoxicity against human MT4 cells after 96 hrs by MTT assay; type: cell-based
[25] = system: Staphylococcus aureus; test: Antibacterial activity against methicillin-resistant Staphylococcus aureus clinical isolate 309/08 after 18 hrs by twofold serial agar dilution technique; type: functional; conditions: clinical isolate 309/08, 18 h; procedure, shortened: as §1
[26] = system: Escherichia coli; test: Antibacterial activity against Escherichia coli NCTC 8196 at 400 ug/disc after 18 hrs by disc diffusion method; type: functional, organism-based; procedure, shortened: as §2
[27] = system: Bacillus cereus; test: Antibacterial activity against Bacillus cereus ATCC 11778 after 18 hrs by twofold serial agar dilution technique; type: functional; conditions: ATCC 11778, 18 h

S=C(Nc1nc[nH]n1)Nc1ccccc1Br
MIC [1]: 50 mg/L (≈ 168 µM) | MIC [2]: 50 mg/L (≈ 168 µM) | zone of inhibition at 400 µg/disc [3]: 13 mm | diameter of the inhibition zone (DIZ) [4]: inactive | diameter of the inhibition zone (DIZ) [5]: inactive | MIC [6]: 50 mg/L (≈ 168 µM) | MIC [7]: 50 mg/L (≈ 168 µM) | MIC [8]: 50 mg/L (≈ 168 µM) | MIC [9]: 50 mg/L (≈ 168 µM) | MIC [10]: 25 mg/L (≈ 83.8 µM) | MIC [11]: 50 mg/L (≈ 168 µM) | MIC [12]: 50 mg/L (≈ 168 µM) | zone of inhibition at 400 µg/disc [13]: 16 mm | MIC [14]: 50 mg/L (≈ 168 µM) | diameter of the inhibition zone (DIZ) [15]: inactive | MIC [16]: 50 mg/L (≈ 168 µM) | diameter of the inhibition zone (DIZ) [17]: inactive | MIC [18]: 50 mg/L (≈ 168 µM) | zone of inhibition at 400 µg/disc [19]: 15 mm | MIC [20]: 100 mg/L (≈ 335 µM) | zone of inhibition at 400 µg/disc [21]: 12 mm | MIC [22]: 50 mg/L (≈ 168 µM) | MIC [23]: 50 mg/L (≈ 168 µM) | CC50 at 96 h [24]: > 100 µM | MIC [25]: 50 mg/L (≈ 168 µM) | diameter of the inhibition zone (DIZ) [26]: inactive | MIC [27]: 25 mg/L (≈ 83.8 µM)

Fc1ccccc1NC(=S)Nc1nc[nH]n1
MIC [1]: > 400 mg/L | MIC [2]: > 400 mg/L | zone of inhibition at 400 µg/disc [3]: 19 mm | diameter of the inhibition zone (DIZ) [4]: inactive | diameter of the inhibition zone (DIZ) [5]: inactive | MIC [6]: > 400 mg/L | MIC [7]: 200 mg/L (≈ 843 µM) | MIC [8]: > 400 mg/L | MIC [9]: 200 mg/L (≈ 843 µM) | MIC [10]: 200 mg/L (≈ 843 µM) | MIC [11]: > 400 mg/L | MIC [12]: > 400 mg/L | zone of inhibition at 400 µg/disc [13]: 24 mm | MIC [14]: > 400 mg/L | diameter of the inhibition zone (DIZ) [15]: inactive | MIC [16]: 200 mg/L (≈ 843 µM) | diameter of the inhibition zone (DIZ) [17]: inactive | zone of inhibition at 400 µg/disc [19]: 38 mm | zone of inhibition at 400 µg/disc [21]: 11 mm | MIC [22]: > 400 mg/L | MIC [23]: > 400 mg/L | MIC [25]: > 400 mg/L | diameter of the inhibition zone (DIZ) [26]: inactive | MIC [27]: 100 mg/L (≈ 421 µM)

S=C(Nc1ccccc1)Nc1nc[nH]n1
MIC [1]: 50 mg/L (≈ 228 µM) | MIC [2]: 50 mg/L (≈ 228 µM) | diameter of the inhibition zone (DIZ) [3]: inactive | diameter of the inhibition zone (DIZ) [4]: inactive | diameter of the inhibition zone (DIZ) [5]: inactive | MIC [6]: 50 mg/L (≈ 228 µM) | MIC [7]: 100 mg/L (≈ 456 µM) | MIC [8]: 50 mg/L (≈ 228 µM) | MIC [9]: 100 mg/L (≈ 456 µM) | MIC [10]: 50 mg/L (≈ 228 µM) | MIC [11]: 50 mg/L (≈ 228 µM) | MIC [12]: 50 mg/L (≈ 228 µM) | zone of inhibition at 400 µg/disc [13]: 14 mm | MIC [14]: 50 mg/L (≈ 228 µM) | diameter of the inhibition zone (DIZ) [15]: inactive | MIC [16]: 100 mg/L (≈ 456 µM) | diameter of the inhibition zone (DIZ) [17]: inactive | MIC [18]: 50 mg/L (≈ 228 µM) | zone of inhibition at 400 µg/disc [19]: 12 mm | MIC [20]: 100 mg/L (≈ 456 µM) | zone of inhibition at 400 µg/disc [21]: 12 mm | MIC [22]: 50 mg/L (≈ 228 µM) | MIC [23]: 50 mg/L (≈ 228 µM) | CC50 at 96 h [24]: > 100 µM | MIC [25]: 50 mg/L (≈ 228 µM) | diameter of the inhibition zone (DIZ) [26]: inactive | MIC [27]: 100 mg/L (≈ 456 µM)

S=C(Nc1ccc(Br)cc1)Nc1nc[nH]n1
MIC [1]: 50 mg/L (≈ 168 µM) | MIC [2]: 50 mg/L (≈ 168 µM) | zone of inhibition at 400 µg/disc [3]: 22 mm | diameter of the inhibition zone (DIZ) [4]: inactive | diameter of the inhibition zone (DIZ) [5]: inactive | MIC [6]: 50 mg/L (≈ 168 µM) | MIC [7]: 50 mg/L (≈ 168 µM) | MIC [8]: 50 mg/L (≈ 168 µM) | MIC [9]: 50 mg/L (≈ 168 µM) | MIC [10]: 25 mg/L (≈ 83.8 µM) | MIC [11]: 50 mg/L (≈ 168 µM) | MIC [12]: 50 mg/L (≈ 168 µM) | zone of inhibition at 400 µg/disc [13]: 28 mm | MIC [14]: 25 mg/L (≈ 83.8 µM) | diameter of the inhibition zone (DIZ) [15]: inactive | MIC [16]: 25 mg/L (≈ 83.8 µM) | diameter of the inhibition zone (DIZ) [17]: inactive | MIC [18]: 25 mg/L (≈ 83.8 µM) | zone of inhibition at 400 µg/disc [19]: 29 mm | MIC [20]: 50 mg/L (≈ 168 µM) | zone of inhibition at 400 µg/disc [21]: 18 mm | MIC [22]: 50 mg/L (≈ 168 µM) | MIC [23]: 25 mg/L (≈ 83.8 µM) | CC50 at 96 h [24]: > 100 µM | MIC [25]: 50 mg/L (≈ 168 µM) | diameter of the inhibition zone (DIZ) [26]: inactive | MIC [27]: 12.5 mg/L (≈ 41.9 µM)
